Data set [1] deals with T1, recombinant human PEPD (Homo sapiens, UniProt P12955).
T1 sequence (P12955 1-493): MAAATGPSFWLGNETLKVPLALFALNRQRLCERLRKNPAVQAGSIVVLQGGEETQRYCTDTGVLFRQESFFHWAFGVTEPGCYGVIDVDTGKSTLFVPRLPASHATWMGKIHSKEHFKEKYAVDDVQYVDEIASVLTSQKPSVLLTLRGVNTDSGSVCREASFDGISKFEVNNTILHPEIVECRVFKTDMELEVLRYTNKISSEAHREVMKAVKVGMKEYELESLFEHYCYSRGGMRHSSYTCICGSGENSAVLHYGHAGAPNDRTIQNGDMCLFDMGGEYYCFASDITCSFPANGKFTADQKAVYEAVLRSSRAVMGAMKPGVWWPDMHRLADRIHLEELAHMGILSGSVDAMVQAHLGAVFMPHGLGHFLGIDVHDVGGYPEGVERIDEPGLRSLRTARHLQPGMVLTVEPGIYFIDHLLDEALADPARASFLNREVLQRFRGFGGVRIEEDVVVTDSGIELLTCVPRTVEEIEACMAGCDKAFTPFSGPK
Nature of the data set: Inhibition of recombinant PEPD, alanine release assay. In kind it is biochemical.

Data set [2] concerns the target recombinant XPNPEP1 (Homo sapiens, UniProt Q9NQW7). Nature of the data set: Inhibition of recombinant XPNPEP1, H-Lys. It is filed as biochemical. The following applies: for XPNPEP1 inhibition (in words): recombinant XPNPEP1.
Data set [3] in a line: Stability in cell culture supernatants. In kind it is in vitro ADME. The procedure, abridged: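 Test compounds are incubated in conditioned medium collected from MV4;11 cultures for 24 h at 37 °C. Intact compound and the free acid product are then quantified by LC/MS, with species identified by retention time. Values are means ± SEM of three biological replicates.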
In data set [4] the test system is MV4;11 WT cells. Nature of the data set: CellTiter-Glo cell viability, WT MV4. In kind it is cell-based, human. The note with it: CTG, 24 h. (In general: ATP-based viability assays read luminescence as a measure of living cells.)
Data set [5] concerns MV4;11 CASP1^−/− cells. Nature of the data set: CellTiter-Glo cell viability, CASP1 knockout MV4. The note with it: for Cell death independent of CASP1 in MV4;11 cells (in words): WT and CASP1^−/− MV4;11, CTG, 24 h. In kind it is cell-based, human. The procedure, abridged:
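CASP1-knockout MV4;11 cells (generated previously) are grown alongside wild type in RPMI 1640 with 10% FBS at 37 °C in 5% CO2. Cells are plated at 2000 per well in 384-well plates and dosed by pin tool in three-fold dilutions, topping at 100 μM (down to 15.2 nM) or 10 μM (down to 1.5 nM). After 24 h, CellTiter-Glo luminescence is read (2 min shake, 10 min at 25 °C). IC50 values are means ± SEM of three biological replicates.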

For data set [6], the system named is OCI-AML2 cells. Nature of the data set: PI uptake in OCI-AML2 cells. In kind it is cell-based, human. The following applies: 6.25 μM, compared to CQ31. In a few lines: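 OCI-AML2 cells (2 × 10^4 per well, 384-well, RPMI) are treated with 6.25 μM compound, with PI added at 10 μM final. PI fluorescence (Ex/Em 535/617 nm) is recorded at 37 °C every 5 min over 6 h. Signals are baseline-corrected to DMSO vehicle and normalized to the maximum response. Values are means ± SEM of three biological replicates.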

Data set [7] deals with DOX-inducible CARD8 E274R mutant THP-1 cells. Put plainly: CARD8 E274R mutant NT degradation assay in CARD8^−/− THP-1 cells. It is filed as cell-based, human. The following applies: DOX 100 ng/mL 16 h; VbP 10 μM, CQ31/CQ80 20 μM, VP-OMe 1 mM, MeBs 10 μM; 6 h. In a few lines:
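Parental CARD8-knockout THP-1 cells carry a stably integrated doxycycline-inducible CARD8 E274R construct. Cells are grown in RPMI 1640 with L-glutamine and 10% FBS at 37 °C in 5% CO2. They are induced with or without DOX (100 ng/mL, 16 h), then exposed to test compounds for 6 h.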

Data set [8] addresses CARD8-DPP9 ternary complex in HEK 293T^CASP1+GSDMD cells (Homo sapiens, UniProt Q86TI2). Nature of the data set: dTAG-based CARD8-DPP9 ternary complex disruption assay. It is filed as cell-based. The following applies: dTAG-13 500 nM; VbP 10 μM, CQ31 20 μM, CQ80 20 μM, VP-OMe 1 mM; 6 h; LDH release. On the technique in general: Release of lactate dehydrogenase indicates damage to the cell membrane.

Consider 22 compounds from paper PMC10149104 (Journal of medicinal chemistry, 2023).

Each structure is given as a SMILES string. Where a SMILES comes first, the peptide text is derived from it. A value given as a limit tells only on which side of the number the result lay.

Sequence of recombinant XPNPEP1 (Q9NQW7 whole entry): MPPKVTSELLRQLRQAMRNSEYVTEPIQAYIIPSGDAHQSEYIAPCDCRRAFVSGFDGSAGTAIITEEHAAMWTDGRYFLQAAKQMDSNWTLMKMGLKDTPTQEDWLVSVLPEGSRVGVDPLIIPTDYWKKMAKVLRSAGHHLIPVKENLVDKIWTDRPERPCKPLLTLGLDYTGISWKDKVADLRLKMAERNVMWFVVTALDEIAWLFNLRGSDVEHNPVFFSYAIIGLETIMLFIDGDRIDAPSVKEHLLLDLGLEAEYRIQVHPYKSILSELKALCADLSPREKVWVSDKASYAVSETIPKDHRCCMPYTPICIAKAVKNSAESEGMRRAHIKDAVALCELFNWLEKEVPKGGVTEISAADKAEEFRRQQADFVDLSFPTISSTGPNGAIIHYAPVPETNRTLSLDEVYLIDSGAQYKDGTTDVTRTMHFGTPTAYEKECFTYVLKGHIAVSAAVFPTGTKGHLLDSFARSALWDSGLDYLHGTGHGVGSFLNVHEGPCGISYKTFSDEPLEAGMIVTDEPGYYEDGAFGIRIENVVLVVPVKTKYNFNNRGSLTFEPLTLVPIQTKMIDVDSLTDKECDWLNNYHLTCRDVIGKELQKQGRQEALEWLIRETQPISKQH
Sequence of CARD8-DPP9 ternary complex in HEK 293T^CASP1+GSDMD cells (Q86TI2 whole entry, one chain of several): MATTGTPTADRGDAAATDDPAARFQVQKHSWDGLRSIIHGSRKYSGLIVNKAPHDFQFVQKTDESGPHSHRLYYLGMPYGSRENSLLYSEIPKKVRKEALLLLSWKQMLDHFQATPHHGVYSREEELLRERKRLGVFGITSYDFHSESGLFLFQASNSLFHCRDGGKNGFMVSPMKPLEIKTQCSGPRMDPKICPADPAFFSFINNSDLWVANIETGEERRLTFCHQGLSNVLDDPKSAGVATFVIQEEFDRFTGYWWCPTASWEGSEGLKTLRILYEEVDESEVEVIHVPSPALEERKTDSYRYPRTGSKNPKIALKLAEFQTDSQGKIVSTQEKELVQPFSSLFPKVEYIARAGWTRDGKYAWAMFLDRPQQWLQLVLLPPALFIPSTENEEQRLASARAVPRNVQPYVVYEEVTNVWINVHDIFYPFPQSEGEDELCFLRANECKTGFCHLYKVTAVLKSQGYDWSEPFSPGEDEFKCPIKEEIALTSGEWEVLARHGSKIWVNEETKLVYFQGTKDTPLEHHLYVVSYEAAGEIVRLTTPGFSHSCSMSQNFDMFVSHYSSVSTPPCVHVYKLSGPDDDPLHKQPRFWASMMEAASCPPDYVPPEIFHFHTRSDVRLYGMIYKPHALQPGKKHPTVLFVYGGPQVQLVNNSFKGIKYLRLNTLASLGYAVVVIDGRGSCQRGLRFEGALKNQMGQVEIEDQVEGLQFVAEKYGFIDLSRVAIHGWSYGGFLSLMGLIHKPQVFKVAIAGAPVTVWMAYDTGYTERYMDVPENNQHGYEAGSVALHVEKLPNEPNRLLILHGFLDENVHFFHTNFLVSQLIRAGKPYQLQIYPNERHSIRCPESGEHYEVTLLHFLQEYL

In the case of `CC(C)C[C@@H](N)C(O)C(=O)N1CCC[C@H]1C(=O)O` (stereo partly drawn) [CQ04, (2S,3R)-3-amino-2-hydroxy-5-methyl-hexanoyl-proline], the “PEPD inhibition (in words)” value in data set [1] is on record as “more potent than CQ31”. Moreover, the “XPNPEP1 inhibition (in words)” value in data set [2] was “more potent than CQ31”.

On to `CC(C)C[C@@H](N)[C@H](O)C(=O)N1CCC[C@H]1C(=O)OC(C)(C)C` [CQ34, tert-Butyl ((2S,3R)-3-Amino-2-hydroxy-5-methylhexanoyl)-L-pro-linate], for which the “PEPD inhibition (in words)” value in data set [1] is “inhibited PEPD and XPNPEP1 similarly”. In addition, in data set [3], the “Stability in cell culture supernatants (in words)” value is “considerably more stable than CQ31 or CQ94” and the “Time after which completely hydrolyzed” value is listed as no more than 8 h. In addition, the “XPNPEP1 inhibition (in words)” value in data set [2] is “inhibited PEPD and XPNPEP1 similarly”. In addition, the “Cytotoxicity / activity against MV4;11 cells (in words)” value (“Cytotoxicity / activity” for short) in data set [4] is given as “slightly more toxic”.

Consider `COC(=O)[C@@H]1C[C@H](O)CN1C(=O)[C@@H](O)[C@H](N)CC(C)C` [CQ39, Methyl (2S,4S)-1-((2S,3R)-3-Amino-2-hydroxy-5-methylhexano-yl)-4-hydroxypyrrolidine-2-carboxylate], for which the “Cytotoxicity / activity” value in data set [4] was “completely inactive”. Turning to `COC(=O)[C@@H]1CCCN1C(=O)[C@@H](O)[C@H](N)Cc1ccccc1` [CQ42, Methyl ((2S,3R)-3-Amino-2-hydroxy-4-phenylbutanoyl)-l-prolinate], the “Cytotoxicity / activity” value in data set [4] was “almost completely inactive”. Still for that read-out and setting: in the case of `COC(=O)[C@@H]1CCCN1C(=O)[C@@H](O)[C@H](N)C12CC3CC(CC(C3)C1)C2` [CQ47, Methyl ((2S,3R)-3-(Adamantan-1-yl)-3-amino-2-hydroxypropanoyl)-l-prolinate] it was “almost completely inactive”; in that of `CC(C)C[C@@H](N)[C@H](O)C(=O)N1CCC[C@H]1C(N)=O` [CQ49, (S)-1-((2S,3R)-3-Amino-2-hydroxy-5-methylhexanoyl)-pyrrolidine-2-carboxamide], “retained similar PEPD/XPNPEP1 inhibition and cytotoxicity as CQ31”.

Turning to `COC(=O)[C@H](CC(C)C)NC(=O)[C@@H](O)[C@H](N)CC(C)C` [CQ52, Methyl ((2S,3R)-3-Amino-2-hydroxy-5-methylhexanoyl)-l-leucinate], the “PEPD inhibition (in words)” value in data set [1] is “very weak PEPD and XPNPEP1 inhibitors”. Further, the “XPNPEP1 inhibition (in words)” value in data set [2] was “very weak PEPD and XPNPEP1 inhibitors”. The “Cell death independent of CASP1 in MV4;11 cells (in words)” value (“Cell death independent of CASP1” for short) in data set [5] is given as “triggered CASP1-independent cell death”.

For `CC(C)C[C@@H](N)[C@H](O)C(=O)N1CCC[C@H]1CNS(C)(=O)=O` [CQ53, N-(((S)-1-((2S,3R)-3-Amino-2-hydroxy-5-methylhexanoyl)-pyrrolidin-2-yl)methyl)methanesulfon-amide], in data set [4], the “Cytotoxicity / activity” value was “completely inactive in cells”. The same measure, in the same setting: in the case of `CONC(=O)[C@@H]1CCCN1C(=O)[C@@H](O)[C@H](N)CC(C)C` [CQ55, (S)-1-((2S,3R)-3-Amino-2-hydroxy-5-methylhexanoyl)-N-methoxypyrrolidine-2-carboxamide] it was “completely inactive in cells”. Still for that read-out and setting: in the case of `COC(=O)[C@@H]1CCCN1C(=O)[C@@H](O)[C@H](N)C1CC1` [CQ62, Methyl ((2S,3R)-3-Amino-3-cyclopropyl-2-hydroxypropanoyl)-l-prolinate] it was “almost completely inactive”.

As for `COC(=O)[C@H](Cc1ccccc1)NC(=O)[C@@H](O)[C@H](N)CC(C)C` [CQ72, Methyl ((2S,3R)-3-Amino-2-hydroxy-5-methylhexanoyl)-l-phenylalaninate], the “PEPD inhibition (in words)” value in data set [1] is “very weak PEPD and XPNPEP1 inhibitors”. Also, the “XPNPEP1 inhibition (in words)” value in data set [2] was “very weak PEPD and XPNPEP1 inhibitors”. Besides, the “Cell death independent of CASP1” value in data set [5] is given as “triggered CASP1-independent cell death”. Take `COC(=O)[C@@H]1CCCN1C(=O)[C@@H](O)[C@H](N)CCCCO` [CQ75]: in data set [1], the “PEPD inhibition (in words)” value was “retained PEPD inhibition”. In addition, the “Cytotoxicity / activity” value in data set [4] is “lost cytotoxicity”. Consider `CC(C)C[C@@H](N)[C@H](O)C(=O)N1CCCC1` [CQ76, (2S,3R)-3-Amino-2-hydroxy-5-methyl-1-(pyrrolidin-1-yl)hexan-1-one], for which, in data set [4], the “Cytotoxicity / activity” value was “abrogated all activity”.

As to `COC(=O)[C@@H](NC(=O)[C@@H]1CCCN1C(=O)[C@@H](O)[C@H](N)CC(C)C)C(C)C` [CQ78, Methyl ((2S,3R)-3-Amino-2-hydroxy-5-methylhexanoyl)-l-prolyl-l-valinate], in data set [6], the “Rate of lytic cell death by PI uptake in OCI-AML2 cells” value is “caused more rapid lytic cell death”. With `CC(C)C[C@H](NC(=O)[C@@H]1CCCN1C(=O)[C@@H](O)[C@H](N)CC(C)C)C(=O)O` [CQ92], in data set [1], the “PEPD inhibition (in words)” value was “more potent inhibitor of both PEPD and XPNPEP1 than CQ80”. Moreover, in data set [2], the “XPNPEP1 inhibition (in words)” value is “more potent inhibitor of both PEPD and XPNPEP1 than CQ80”. With `CC(C)C[C@@H](N)[C@H](O)C(=O)N1CCC[C@H]1C(=O)OC1CCCC1` [CQ94, Cyclopentyl ((2S,3R)-3-Amino-2-hydroxy-5-methylhexanoyl)-L-prolinate], in data set [1], the “PEPD inhibition (in words)” value was “inhibited PEPD and XPNPEP1 similarly”. The “XPNPEP1 inhibition (in words)” value in data set [2] was “inhibited PEPD and XPNPEP1 similarly”. In addition, in data set [4], the “Cytotoxicity / activity” value is listed as “slightly more toxic”.

Regarding `CC(C)CCNC(=O)[C@@H]1CCCN1C(=O)[C@@H](O)[C@H](N)CC(C)C` [CQ95, (S)-1-((2S,3R)-3-Amino-2-hydroxy-5-methylhexanoyl)-N-isopentylpyrrolidine-2-carboxamide], the “Cytotoxicity / activity” value in data set [4] was “retained similar PEPD/XPNPEP1 inhibition and cytotoxicity as CQ31”. Consider `CC(C)C[C@@H](N)[C@H](O)C(=O)N1CCC[C@H]1c1nnn[nH]1` [CQ99, (2S,3R)-1-((S)-2-(1H-Tetrazol-5-yl)pyrrolidin-1-yl)-3-amino-2-hydroxy-5-methylhexan-1-one], for which, in data set [4], the “Cytotoxicity / activity” value was “completely inactive in cells”. `CC(C)C[C@H](NC(=O)[C@@H]1CCCN1C(=O)[C@@H](O)[C@H](N)CC(C)C)C(=O)NCCc1ccccc1` [CQ116, (S)-1-((2S,3R)-3-Amino-2-hydroxy-5-methylhexanoyl)-N-((S)-4-methyl-1-oxo-1-(phenethylamino)pentan-2-yl)pyrrolidine-2-carboxamide]: the “Stability in cell culture supernatants (in words)” value in data set [3] is on record as “completely stable”.

As to `COC(=O)[C@H](CC(C)C)NC(=O)[C@@H](O)[C@H](N)Cc1ccccc1` [MeBs, bestatin methyl ester, reference compound], the “Additional cell death in CARD8 E274R assay (NT degradation)” value in data set [7] is “still induce considerably more cell death”. In data set [5], the “Cell death independent of CASP1” value was “CASP1-independent cell death”.

Regarding `COC(=O)[C@@H]1CCCN1C(=O)[C@@H](N)C(C)C` [VP-OMe, reference compound] (H-Val-Pro-OMe), the “Pyroptosis after dTAG-13 treatment (ternary complex destabilization)” value in data set [8] was “induce more pyroptosis after dTAG-13 treatment”. In data set [7], the “Additional cell death in CARD8 E274R assay (NT degradation)” value is on record as “did not cause substantially more death”. On to `C[C@H](NC(=O)[C@@H]1CCCN1C(=O)[C@@H]1CCCN1C(=O)[C@@H](O)[C@H](N)Cc1ccccc1)C(N)=O` [apstatin, reference compound], for which the IC50 was 18 ± 1.7 µM in data set [2] (read-out: XPNPEP1 IC50 (μM ± SEM), recombinant XPNPEP1, H-Lys(abz)-Pro-Pro-pNA cleavage, means ± SEM of three biological replicates) and greater than 20 µM in data set [5] (read-out: MV4;11 CASP1^−/− IC50, CTG cell viability after 24 h treatment). Also, the “Cytotoxicity / activity” value in data set [4] is listed as “not cytotoxic at all”.
